pKi: −log10 of the molar value. Where a SMILES comes first, the peptide text is derived from it. [ ]: non-standard residue; d: D form. Phe(4-NH2) = Nc1ccc(C[C@H](N)C(=O)O)cc1
Experiments:
[1] = biological target: T1, Type-2 angiotensin II receptor (Homo sapiens) (UniProt P50052); test: Effect on [3H]thymidine incorporation into PC12 cells expressing AT2 receptors at 1.0 uM; details: PC-12
T1 sequence (whole entry): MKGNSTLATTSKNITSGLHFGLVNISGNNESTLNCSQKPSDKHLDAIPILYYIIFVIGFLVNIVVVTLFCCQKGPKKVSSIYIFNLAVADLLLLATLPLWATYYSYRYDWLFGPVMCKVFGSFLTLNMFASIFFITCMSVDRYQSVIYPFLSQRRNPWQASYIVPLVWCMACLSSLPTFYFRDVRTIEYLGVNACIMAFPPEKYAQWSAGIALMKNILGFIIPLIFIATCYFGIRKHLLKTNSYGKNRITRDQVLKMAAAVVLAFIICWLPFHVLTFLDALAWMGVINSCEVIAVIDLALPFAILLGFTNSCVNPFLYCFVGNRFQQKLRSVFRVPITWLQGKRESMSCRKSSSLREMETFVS

[2] = biological target: T2, Angiotensin II receptor (AT-1) type-1 (Rattus norvegicus, UniProt P29089+P25095); test: Displacement of [125I]-Ang II from angiotensin II receptor type 1 in rat liver membranes; assay type: cell membranes, Membrane
T2 sequence (P29089 whole entry): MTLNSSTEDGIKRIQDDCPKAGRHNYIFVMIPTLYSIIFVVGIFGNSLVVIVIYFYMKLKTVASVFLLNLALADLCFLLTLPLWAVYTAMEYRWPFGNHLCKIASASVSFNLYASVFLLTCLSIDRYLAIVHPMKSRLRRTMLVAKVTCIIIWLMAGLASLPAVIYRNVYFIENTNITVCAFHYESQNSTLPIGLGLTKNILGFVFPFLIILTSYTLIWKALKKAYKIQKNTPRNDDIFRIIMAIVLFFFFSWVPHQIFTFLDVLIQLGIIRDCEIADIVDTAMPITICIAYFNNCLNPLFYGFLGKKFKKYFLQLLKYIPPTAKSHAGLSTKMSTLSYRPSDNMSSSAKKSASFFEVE
T2 sequence (P25095 whole entry): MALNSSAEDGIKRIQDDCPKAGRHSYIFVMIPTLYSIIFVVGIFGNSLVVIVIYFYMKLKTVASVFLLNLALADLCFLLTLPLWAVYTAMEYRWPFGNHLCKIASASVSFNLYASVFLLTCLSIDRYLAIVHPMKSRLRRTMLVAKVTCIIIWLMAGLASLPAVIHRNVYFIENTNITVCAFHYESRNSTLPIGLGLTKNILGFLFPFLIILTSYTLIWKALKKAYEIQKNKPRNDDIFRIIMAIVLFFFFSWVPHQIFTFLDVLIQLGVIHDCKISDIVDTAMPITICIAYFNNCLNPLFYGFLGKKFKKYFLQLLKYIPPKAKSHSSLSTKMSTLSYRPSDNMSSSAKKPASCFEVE

NG108-15 = test: Effect on neurite outgrowth in NG108-15 cells after treatment for 3 days (control 2.26%)
[3] = biological target: T3, Type-2 angiotensin II receptor (Homo sapiens, UniProt P50052); test: Displacement of [125I]-Ang II from angiotensin II receptor type 2 in pig uterus myometrium; parameters: species or system Sus scrofa; details: target entry is the homologue from another species
T3 sequence (P50052 whole entry): T1 sequence (whole entry)
Outline: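 Porcine uterine myometrial membranes (10 mg tissue equivalent) with 1 µM losartan to block AT1. Tris-HCl pH 7.4 buffer with NaCl, MgCl2, EDTA, 0.2% BSA and peptidase inhibitors. Filtration, γ-counting; nonspecific binding with 1 µM Ang II.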

| Activity (Counts/minute) [1] | Ki [2] | pKi [3] | Compound | Activity (NG108-15) |
| --- | --- | --- | --- | --- |
| 68700 | – | – | Cc1cc(Cn2cnc3c2C[C@@H](C(=O)O)N(C(=O)C(c2ccccc2)c2ccccc2)C3)ccc1N(C)C | – |
| – | > 10 µM | – | NC(N)=NCCC[C@H](NC(=O)[C@@H](N)CC(=O)O)C(=O)Nc1ccc2c(c1)CN(CC(=O)N[C@@H](Cc1c[nH]cn1)C(=O)N1CCC[C@H]1C(=O)N[C@@H](Cc1ccccc1)C(=O)O)C(=O)[C@H](Cc1ccc(O)cc1)N2 | – |
| – | > 10 µM | – | CC[C@@H](C)[C@@H](C(=O)N[C@@H](Cc1c[nH]cn1)C(=O)N1CCC[C@H]1C(=O)N[C@@H](Cc1ccccc1)C(=O)O)N1Cc2cccc(NC(=O)[C@@H](NC(=O)[C@H](CCCN=C(N)N)NC(=O)[C@@H](N)CC(=O)O)C(C)C)c2N[C@@H](Cc2ccc(O)cc2)C1=O | – |
| – | > 10 µM | – | C[C@H](NC(=O)[C@@H](N)CC(=O)O)C(=O)Nc1cccc2c1N[C@@H](Cc1ccc(O)cc1)C(=O)N(CC(=O)N[C@@H](Cc1c[nH]cn1)C(=O)N1CCC[C@H]1C(=O)N[C@@H](Cc1ccccc1)C(=O)O)C2 | – |
| – | > 10 µM | – | CC(C)[C@H](NC(=O)[C@H](C)NC(=O)[C@@H](N)CC(=O)O)C(=O)Nc1cccc2c1N[C@@H](Cc1ccc(O)cc1)C(=O)N(CC(=O)N[C@@H](Cc1c[nH]cn1)C(=O)N1CCC[C@H]1C(=O)N[C@@H](Cc1ccccc1)C(=O)O)C2 | – |
| 45400 | > 10 µM | 8.52 | CC(C)[C@H](NC(=O)[C@H](CCCN=C(N)N)NC(=O)[C@@H](N)CC(=O)O)C(=O)Nc1ccc2c(c1)CN(CC(=O)N[C@@H](Cc1c[nH]cn1)C(=O)N1CCC[C@H]1C(=O)N[C@@H](Cc1ccccc1)C(=O)O)C(=O)[C@H](Cc1ccc(O)cc1)N2 | 11.1% |
| – | > 10 µM | – | CC(C)[C@H](NC(=O)[C@H](CCCN=C(N)N)NC(=O)[C@@H](N)CC(=O)O)C(=O)Nc1cccc2c1N[C@@H](Cc1ccc(O)cc1)C(=O)N(CC(=O)N[C@@H](Cc1c[nH]cn1)C(=O)N1CCC[C@H]1C(=O)N[C@@H](Cc1ccccc1)C(=O)O)C2 | 9.88% |
| – | > 10 µM | – | NC(N)=NCCC[C@H](NC(=O)[C@@H](N)CC(=O)O)C(=O)Nc1cccc2c1N[C@@H](Cc1ccc(O)cc1)C(=O)N(CC(=O)N[C@@H](Cc1c[nH]cn1)C(=O)N1CCC[C@H]1C(=O)N[C@@H](Cc1ccccc1)C(=O)O)C2 | 9.35% |
| – | > 10 µM | – | CC[C@@H](C)[C@@H](C(=O)N[C@@H](Cc1c[nH]cn1)C(=O)N1CCC[C@H]1C(=O)N[C@@H](Cc1ccccc1)C(=O)O)N1Cc2cccc(NC(=O)[C@H](CCCN=C(N)N)NC(=O)[C@@H](N)CC(=O)O)c2N[C@@H](Cc2ccc(O)cc2)C1=O | – |
| – | > 10 µM | – | CC[C@H](C)[C@H](NC(=O)[C@H](Cc1ccc(O)cc1)NC(=O)[C@@H](NC(=O)[C@H](CCCN=C(N)N)NC(=O)[C@@H](N)CC(=O)O)C(C)C)C(=O)N[C@@H](Cc1ccc(N)cc1)C(=O)N1CCC[C@H]1C(=O)N[C@@H](Cc1ccccc1)C(=O)O (H-DRVYI[Phe(4-NH2)]PF-OH) | – |

— ChEMBL document CHEMBL1144343 (J Med Chem, 2005)
